These results are taken from ChEMBL document CHEMBL3407428, “Synthesis, in vitro and in vivo antitumor activity of scopoletin-cinnamic acid hybrids” (Eur J Med Chem, 2015).

Usually IC50 stands for the concentration needed to halve the response being measured.

The subject of assay [1] is MDA-MB-231. The experiment in a line: Cytotoxicity against human MDA-MB-231 cells assessed as growth inhibition at 10^-5 M after 72 hrs by MTT assay relative to control. In kind it is functional. The settings on record: MDA-MB-231, 72 h, read-out: GI. On the technique in general: Formazan colour is commonly taken as a measure of viable cells.
Assay [2] concerns A549. Briefly: Cytotoxicity against human A549 cells assessed as growth inhibition at 10^-5 M after 72 hrs by MTT assay relative to control. Type of assay: functional. The settings on record: A549, 72 h, read-out: GI.
Assay [3] concerns HeLa. The experiment in a line: Cytotoxicity against human HeLa cells assessed as growth inhibition at 10^-5 M after 72 hrs by MTT assay relative to control. In kind it is functional. To be noted: read-out: GI.
Assay [4] can be described thus: Cytotoxicity against human HCT116 cells assessed as growth inhibition at 10^-5 M after 72 hrs by MTT assay relative to control. In kind it is functional. The settings on record: HCT-116, 72 h, read-out: GI.
Assay [5] deals with MCF7. The experiment in a line: Cytotoxicity against human MCF7 cells assessed as growth inhibition at 10^-5 M after 72 hrs by MTT assay relative to control. Type of assay: functional. To be noted: MCF7, 72 h, read-out: GI.
Assay [6] concerns MDA-MB-231. Briefly: Cytotoxicity against human MDA-MB-231 cells assessed as growth inhibition after 72 hrs by MTT assay. In kind it is functional, cell-based. To be noted: MDA-MB-231, 72 h. The method in brief:
(§1)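 MTT viability assay. Cells were seeded at 5000 per well, incubated overnight, then exposed to compound at a range of concentrations for 72 h. MTT was added from a 5 mg/mL stock for 4 h, and absorbance was read at 570 nm. IC50 (50% viability inhibition) was calculated by the logit method. Each concentration was run at least three times.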

Assay [7] is described as follows: Cytotoxicity against human HCT116 cells assessed as growth inhibition after 72 hrs by MTT assay. Type of assay: functional, cell-based. To be noted: HCT-116, 72 h. In a few lines: as §1
Assay [8] relates to A549. Briefly: Cytotoxicity against human A549 cells assessed as growth inhibition after 72 hrs by MTT assay. Type of assay: functional, cell-based. To be noted: A549, 72 h. In a few lines: as §1

Bounds are passed on as bounds.

With `COc1cc2ccc(=O)oc2cc1OC(=O)/C=C/c1cc(OC)c(OC)c(OC)c1`, the inhibition of growth at 10 µM turned out to be 11.8% in assay [1]; 20.6% in assay [2]; 0.93% in assay [3]; 18.9% in assay [4]; 18% in assay [5].
As to `COc1cc2cc(NC(=O)/C=C/c3ccc(F)cc3)c(=O)oc2cc1O`, the IC50 is 2350 nM in assay [6], 5540 nM in assay [7] and 612 nM in assay [8]. In addition, the inhibition of growth at 10 µM in assay [1] is 69.2%; in assay [2] it was 85.6%; in assay [3], 67.1%; in assay [4], 54.2%; in assay [5], 58.4%.
For the compound `COc1cc2cc(NC(=O)/C=C/c3ccc(C#N)cc3)c(=O)oc2cc1O`, the inhibition of growth at 10 µM in assay [1] turned out to be 13.1%; in assay [2], 36.9%; in assay [3], 27.1%; in assay [4] it was 14.1%; in assay [5], 27.3%.
Consider `COc1cc(/C=C/C(=O)Oc2cc3oc(=O)ccc3cc2OC)ccc1OCc1ccccc1`, for which the inhibition of growth at 10 µM in assay [1] came out at 1.39%; in assay [2] it was 10.4%; in assay [3], 2.36%; in assay [4], 4.36%; in assay [5] it was 9.91%.
As to `COc1cc2ccc(=O)oc2cc1OC(=O)/C=C/c1ccc(Cl)cc1`, the inhibition of growth at 10 µM came to 20.3% in assay [1]; 2.73% in assay [2]; 22.4% in assay [3]; 21.1% in assay [4]; 22.8% in assay [5].
With `COc1cc2ccc(=O)oc2cc1OC(=O)/C=C/c1ccccc1`, the inhibition of growth at 10 µM in assay [1] amounted to 10.1%; in assay [2] it was 19.4%; in assay [3], 19.4%; in assay [4] it was 12.2%; in assay [5], 3.65%.
As to `COc1ccc(/C=C/C(=O)Nc2cc3cc(OC)c(O)cc3oc2=O)cc1`, the values for the IC50 in assay [6], in assay [7] and in assay [8] were 578 nM, 505 nM and 649 nM, respectively. Further, the inhibition of growth at 10 µM in assay [1] came to 61.4%; in assay [2] it was 88.6%; in assay [3] it was 60.9%; in assay [4], 75.7%; in assay [5], 44.8%.
In the case of `COc1cc2cc(NC(=O)/C=C/c3ccc(C(F)(F)F)cc3)c(=O)oc2cc1O`, the inhibition of growth at 10 µM in assay [1] was found to be 24.6%; in assay [2] it was 26.4%; in assay [3], 19%; in assay [4], 17%; in assay [5], 12.6%.
As to `COc1ccc(/C=C/C(=O)Oc2cc3oc(=O)ccc3cc2OC)cc1`, the inhibition of growth at 10 µM in assay [1] was determined as 20.8%; in assay [2] it was 0.53%; in assay [3], 19.5%; in assay [4], 31.6%; in assay [5], 13.7%.
Consider `COc1cc2ccc(=O)oc2cc1OC(=O)/C=C/c1ccc(C#N)cc1`, for which the inhibition of growth at 10 µM in assay [1] is 14.3%; in assay [2] it was 17.9%; in assay [3], 13.2%; in assay [4], 13.6%; in assay [5], 10.5%.
`COc1cc2cc(NC(=O)/C=C/c3cc(OC)c(OC)c(OC)c3)c(=O)oc2cc1O`: the inhibition of growth at 10 µM came out at 12.9% in assay [1]; 4.87% in assay [2]; 9.45% in assay [3]; 7.11% in assay [4]; 18.3% in assay [5].
Regarding `COc1cc2cc(NC(=O)/C=C/c3ccccc3)c(=O)oc2cc1O`, the IC50 was determined as 369 nM in assay [6], 1150 nM in assay [7] and 2180 nM in assay [8]. Also, the inhibition of growth at 10 µM in assay [1] amounted to 44.5%; in assay [2], 65.7%; in assay [3], 58.3%; in assay [4], 60.3%; in assay [5], 6.06%.
On to `COc1cc(CCC(=O)Oc2cc3oc(=O)ccc3cc2OC)ccc1O`, for which the inhibition of growth at 10 µM in assay [1] came to 9.73%; in assay [2] it was 6.16%; in assay [3], 15.4%; in assay [4], 16.1%; in assay [5], 8.55%.
On to `COc1cc2ccc(=O)oc2cc1O` [SCOPOLETIN], for which the half-inhibitory concentration (IC50) in assay [6], in assay [7] and in assay [8] was over 30000 nM in each case. Moreover, the inhibition of growth at 10 µM stood at 8.47% in assay [1]; 4.23% in assay [2]; 0.98% in assay [3]; 1.36% in assay [4]; 2.63% in assay [5].
For `COc1cc2ccc(=O)oc2cc1OC(=O)/C=C/c1ccc(F)cc1`, the inhibition of growth at 10 µM worked out at 19.3% in assay [1]; 21.4% in assay [2]; 3.89% in assay [3]; 18% in assay [4]; 1.77% in assay [5].
